This is an account of results in ChEMBL document CHEMBL1770134, “Synthesis and in vitro activity of novel 1,2,4-triazolo[4,3-a]pyrimidine oxazolidinone antibacterial agents” (Bioorg Med Chem Lett, 2011).

SMILES strings stand for the structures. Values after ≈ are worked out from the molar mass of the structure shown. Some results are limits rather than exact numbers.

Series [1] relates to Staphylococcus epidermidis. Description: Antibacterial activity Staphylococcus epidermidis ATCC 12228. The class given is functional.
Another series relates to Escherichia coli. Description: Antibacterial activity against Escherichia coli ATCC 25922. The class given is functional.
In series [2] the test system is Enterococcus faecalis. Description: Antibacterial activity against Enterococcus faecalis ATCC 29212. The class given is functional.
Series [3] concerns Staphylococcus aureus. Description: Antibacterial activity against methicillin-resistant Staphylococcus aureus ATCC 43300. The class given is functional. Summed up: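 MIC determined following CLSI guideline M07-A8 (2009) for dilution susceptibility testing of aerobically growing bacteria.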
Series [4] relates to Staphylococcus aureus. Description: Antibacterial activity against Staphylococcus aureus ATCC 25923. The class given is functional.
The test system of series [5] is Enterococcus faecalis. Description: Ratio of MIC for Linezolid to compound for Enterococcus faecalis ATCC 29212. The class given is functional.
The subject of series [6] is Staphylococcus aureus. Description: Ratio of MIC for Linezolid to compound for Staphylococcus aureus ATCC 25923. The class given is functional.
Series [7] concerns Staphylococcus epidermidis. The series is described as follows: Ratio of MIC for Linezolid to compound for Staphylococcus epidermidis ATCC 12228. The class given is functional.
Another series concerns the target T1, CYP1A2 (Homo sapiens, UniProt P05177).
T1 sequence (P05177 whole entry): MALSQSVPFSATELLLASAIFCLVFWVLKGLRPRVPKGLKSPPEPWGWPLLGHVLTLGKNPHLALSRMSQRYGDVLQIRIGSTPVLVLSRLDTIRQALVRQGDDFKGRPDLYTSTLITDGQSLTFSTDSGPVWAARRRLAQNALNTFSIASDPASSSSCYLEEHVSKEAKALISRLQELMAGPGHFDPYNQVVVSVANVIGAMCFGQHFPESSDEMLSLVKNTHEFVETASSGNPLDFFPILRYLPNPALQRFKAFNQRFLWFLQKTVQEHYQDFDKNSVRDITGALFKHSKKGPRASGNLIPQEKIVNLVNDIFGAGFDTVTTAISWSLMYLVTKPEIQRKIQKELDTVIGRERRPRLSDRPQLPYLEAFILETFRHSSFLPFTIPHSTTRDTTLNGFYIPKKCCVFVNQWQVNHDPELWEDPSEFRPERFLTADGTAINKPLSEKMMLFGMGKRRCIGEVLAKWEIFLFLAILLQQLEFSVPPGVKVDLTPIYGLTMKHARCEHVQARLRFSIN
Description: Inhibition of CYP1A2 at 10 uM. The class given is ADME. Summed up:
(§1)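 Recombinant CYP isoforms each incubated with its own fluorogenic substrate, which is turned into a fluorescent product; fluorescence read on a plate reader. Inhibition taken as concentration-dependent reduction of that fluorescence, with standard inhibitors, buffers and stop reagents from a commercial kit.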

In another series the target is CYP2C9 (Homo sapiens, UniProt P11712). Description: Inhibition of CYP2C9 at 10 uM. The class given is ADME. A digest of the protocol:
as §1

A further series has as its target CYP2C19 (Homo sapiens, UniProt P33261). Description: Inhibition of CYP2C19 at 10 uM. The class given is ADME. A digest of the protocol:
as §1

The next series has as its target CYP2D6 (Homo sapiens, UniProt P10635). Description: Inhibition of CYP2D6 at 10 uM. The class given is ADME. A digest of the protocol:
as §1

A further series concerns the target CYP3A4 (Homo sapiens, UniProt P08684). Description: Inhibition of CYP3A4 at 10 uM. The class given is ADME. Summed up: as §1
The subject of a further series is Liver. Description: Metabolic stability in human liver microsomes assessed per gram of liver. The class given is ADME, Microsome.

Sequence of CYP2D6 (P10635 whole entry): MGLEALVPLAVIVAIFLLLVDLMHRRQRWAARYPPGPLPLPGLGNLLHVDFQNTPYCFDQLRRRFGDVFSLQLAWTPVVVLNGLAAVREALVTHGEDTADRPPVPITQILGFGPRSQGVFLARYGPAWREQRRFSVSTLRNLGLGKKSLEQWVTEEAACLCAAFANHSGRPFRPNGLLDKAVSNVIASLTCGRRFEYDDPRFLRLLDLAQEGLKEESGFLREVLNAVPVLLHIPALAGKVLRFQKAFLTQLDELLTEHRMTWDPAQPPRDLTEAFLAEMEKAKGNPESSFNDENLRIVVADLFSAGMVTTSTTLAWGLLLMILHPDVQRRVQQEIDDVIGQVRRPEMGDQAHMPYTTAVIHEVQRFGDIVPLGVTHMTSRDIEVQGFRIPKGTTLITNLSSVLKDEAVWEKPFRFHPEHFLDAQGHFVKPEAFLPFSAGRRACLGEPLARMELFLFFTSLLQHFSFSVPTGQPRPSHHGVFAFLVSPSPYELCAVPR
Sequence of CYP2C19 (P33261 whole entry): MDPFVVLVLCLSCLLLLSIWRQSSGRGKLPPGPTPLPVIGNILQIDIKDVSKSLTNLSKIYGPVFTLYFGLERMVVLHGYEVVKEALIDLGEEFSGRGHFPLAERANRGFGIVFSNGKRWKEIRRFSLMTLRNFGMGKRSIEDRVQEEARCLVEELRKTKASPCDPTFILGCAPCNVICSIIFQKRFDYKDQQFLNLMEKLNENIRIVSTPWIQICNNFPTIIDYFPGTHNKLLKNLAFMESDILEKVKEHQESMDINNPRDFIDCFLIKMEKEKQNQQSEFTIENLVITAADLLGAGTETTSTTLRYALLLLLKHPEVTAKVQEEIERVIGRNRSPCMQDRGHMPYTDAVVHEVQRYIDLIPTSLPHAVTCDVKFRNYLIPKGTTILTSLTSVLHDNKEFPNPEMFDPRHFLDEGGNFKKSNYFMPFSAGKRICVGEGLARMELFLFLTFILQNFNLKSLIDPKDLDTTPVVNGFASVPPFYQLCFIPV
Sequence of CYP3A4 (P08684 whole entry): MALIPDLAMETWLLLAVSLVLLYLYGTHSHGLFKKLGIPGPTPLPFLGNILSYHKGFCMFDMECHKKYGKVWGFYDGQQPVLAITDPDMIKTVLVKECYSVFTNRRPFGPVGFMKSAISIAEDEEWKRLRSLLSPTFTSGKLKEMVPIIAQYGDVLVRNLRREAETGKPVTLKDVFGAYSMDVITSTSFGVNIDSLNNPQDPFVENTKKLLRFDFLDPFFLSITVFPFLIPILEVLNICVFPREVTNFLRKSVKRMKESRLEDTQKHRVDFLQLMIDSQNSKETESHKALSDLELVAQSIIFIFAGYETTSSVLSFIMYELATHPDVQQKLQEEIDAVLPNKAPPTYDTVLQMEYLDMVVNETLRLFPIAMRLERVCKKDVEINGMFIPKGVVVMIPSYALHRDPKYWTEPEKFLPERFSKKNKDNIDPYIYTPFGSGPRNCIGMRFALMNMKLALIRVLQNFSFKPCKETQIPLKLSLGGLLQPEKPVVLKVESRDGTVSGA
Sequence of CYP2C9 (P11712 whole entry): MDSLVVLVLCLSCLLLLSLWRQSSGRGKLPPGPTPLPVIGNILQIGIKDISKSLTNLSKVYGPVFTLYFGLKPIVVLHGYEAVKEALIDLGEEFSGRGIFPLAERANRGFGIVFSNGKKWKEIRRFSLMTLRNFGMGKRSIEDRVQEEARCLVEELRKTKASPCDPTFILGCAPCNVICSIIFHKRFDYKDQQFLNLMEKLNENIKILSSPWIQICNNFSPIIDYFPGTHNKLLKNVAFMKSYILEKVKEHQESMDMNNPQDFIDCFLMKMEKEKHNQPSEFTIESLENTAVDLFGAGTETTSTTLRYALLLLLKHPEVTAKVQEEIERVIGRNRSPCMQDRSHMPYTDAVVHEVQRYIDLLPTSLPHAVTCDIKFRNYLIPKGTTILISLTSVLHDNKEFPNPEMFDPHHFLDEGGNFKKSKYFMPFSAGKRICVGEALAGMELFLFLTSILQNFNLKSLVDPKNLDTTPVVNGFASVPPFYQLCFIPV

For `CC(=O)NC[C@H]1CN(c2ccc(-c3nnc4ncccn34)cc2)C(=O)O1`, the MIC in series [1] is 8 µg/mL (≈ 22.7 µM); against Escherichia coli it was above 16 µg/mL; with Enterococcus faecalis [2], 16 µg/mL (≈ 45.4 µM); against Staphylococcus aureus [3], 16 µg/mL (≈ 45.4 µM); in the series with Staphylococcus aureus [4], 16 µg/mL (≈ 45.4 µM).

As for `CCC(=O)NC[C@H]1CN(c2ccc(-c3nnc4ncccn34)cc2)C(=O)O1`, the MIC is 16 µg/mL (≈ 43.7 µM) in series [1]; above 16 µg/mL against Escherichia coli; 16 µg/mL (≈ 43.7 µM) with Enterococcus faecalis [2]; 16 µg/mL (≈ 43.7 µM) with Staphylococcus aureus [3]; 16 µg/mL (≈ 43.7 µM) in the series on Staphylococcus aureus [4].

With `CCCC(=O)NC[C@H]1CN(c2ccc(-c3nnc4ncccn34)cc2)C(=O)O1`, the MIC in [1] was 16 µg/mL (≈ 42.1 µM); against Escherichia coli it was above 16 µg/mL; in the series on Enterococcus faecalis [2], above 16 µg/mL; with Staphylococcus aureus [3] it was 16 µg/mL (≈ 42.1 µM); in the series with Staphylococcus aureus [4] it was above 16 µg/mL.

Consider `CCCCC(=O)NC[C@H]1CN(c2ccc(-c3nnc4ncccn34)cc2)C(=O)O1`, for which the minimal inhibitory concentration (MIC) in series [1] is 16 µg/mL (≈ 40.6 µM); in the series on Escherichia coli, above 16 µg/mL; with Enterococcus faecalis [2], above 16 µg/mL; against Staphylococcus aureus [3], 16 µg/mL (≈ 40.6 µM); in the series with Staphylococcus aureus [4], above 16 µg/mL.

Consider `CC(C)CC(=O)NC[C@H]1CN(c2ccc(-c3nnc4ncccn34)cc2)C(=O)O1`, for which the minimum inhibitory concentration (MIC) is 16 µg/mL (≈ 40.6 µM) in series [1]; above 16 µg/mL in the series with Escherichia coli; above 16 µg/mL against Enterococcus faecalis [2]; 16 µg/mL (≈ 40.6 µM) in the series with Staphylococcus aureus [3]; above 16 µg/mL in the series with Staphylococcus aureus [4].

As to `CC(C)C(=O)NC[C@H]1CN(c2ccc(-c3nnc4ncccn34)cc2)C(=O)O1`, the MIC in [1] is above 16 µg/mL; with Escherichia coli, above 16 µg/mL; against Enterococcus faecalis [2], above 16 µg/mL; against Staphylococcus aureus [3], 16 µg/mL (≈ 42.1 µM); against Staphylococcus aureus [4], above 16 µg/mL.

With `O=C(CCl)NC[C@H]1CN(c2ccc(-c3nnc4ncccn34)cc2)C(=O)O1`, the MIC is 4 µg/mL (≈ 10.3 µM) in series [1]; above 16 µg/mL against Escherichia coli; 16 µg/mL (≈ 41.4 µM) with Enterococcus faecalis [2]; 4 µg/mL (≈ 10.3 µM) in the series on Staphylococcus aureus [3]; 4 µg/mL (≈ 10.3 µM) in the series on Staphylococcus aureus [4].

With `O=C(NC[C@H]1CN(c2ccc(-c3nnc4ncccn34)cc2)C(=O)O1)C(Cl)Cl`, the MIC in series [1] is 4 µg/mL (≈ 9.5 µM); against Escherichia coli, above 16 µg/mL; in the series with Enterococcus faecalis [2], 8 µg/mL (≈ 19 µM); in the series on Staphylococcus aureus [3] it was 8 µg/mL (≈ 19 µM); against Staphylococcus aureus [4], 4 µg/mL (≈ 9.5 µM).

In the case of `O=C(NC[C@H]1CN(c2ccc(-c3nnc4ncccn34)cc2)C(=O)O1)C1CC1`, the MIC was 8 µg/mL (≈ 21.1 µM) in [1]; above 16 µg/mL with Escherichia coli; 16 µg/mL (≈ 42.3 µM) in the series with Enterococcus faecalis [2]; 8 µg/mL (≈ 21.1 µM) with Staphylococcus aureus [3]; 16 µg/mL (≈ 42.3 µM) against Staphylococcus aureus [4].

On to `O=C(NC[C@H]1CN(c2ccc(-c3nnc4ncccn34)cc2)C(=O)O1)C1CCC1`, for which the MIC in series [1] is 16 µg/mL (≈ 40.8 µM); with Escherichia coli, above 16 µg/mL; against Enterococcus faecalis [2] it was above 16 µg/mL; against Staphylococcus aureus [3], 16 µg/mL (≈ 40.8 µM); with Staphylococcus aureus [4], above 16 µg/mL.

For the compound `O=C(NC[C@H]1CN(c2ccc(-c3nnc4ncccn34)cc2)C(=O)O1)c1ccccc1`, the minimal inhibitory concentration (MIC) (in series [1]; against Escherichia coli; with Enterococcus faecalis [2]; in the series on Staphylococcus aureus [3]; with Staphylococcus aureus [4]) was above 16 µg/mL throughout.

Take `CC(=S)NC[C@H]1CN(c2ccc(-c3nnc4ncccn34)cc2)C(=O)O1`: the MIC in series [1] is 0.5 µg/mL (≈ 1.36 µM); with Escherichia coli it was above 16 µg/mL; against Enterococcus faecalis [2], 1 µg/mL (≈ 2.71 µM); with Staphylococcus aureus [3], 0.5 µg/mL (≈ 1.36 µM); against Staphylococcus aureus [4] it was 1 µg/mL (≈ 2.71 µM). Also, the Ratio (with Enterococcus faecalis [5]; with Staphylococcus aureus [6]; in series [7]) was 2 in each case. The inhibition at 10 µM stood at 0% at CYP1A2; 15% on CYP2C9; 30% at CYP2C19; 13% against CYP2D6; 28% on CYP3A4. Also, in the series with Liver, the Stability turned out to be 0.3 mL/min/g.

Take `CCC(=S)NC[C@H]1CN(c2ccc(-c3nnc4ncccn34)cc2)C(=O)O1`: the minimum inhibitory concentration (MIC) is 2 µg/mL (≈ 5.23 µM) in [1]; above 16 µg/mL against Escherichia coli; 4 µg/mL (≈ 10.5 µM) against Enterococcus faecalis [2]; 2 µg/mL (≈ 5.23 µM) in the series with Staphylococcus aureus [3]; 4 µg/mL (≈ 10.5 µM) against Staphylococcus aureus [4].

Consider `COC(=O)NC[C@H]1CN(c2ccc(-c3nnc4ncccn34)cc2)C(=O)O1`, for which the MIC in series [1] is 16 µg/mL (≈ 43.4 µM); in the series on Escherichia coli, above 16 µg/mL; with Enterococcus faecalis [2], above 16 µg/mL; against Staphylococcus aureus [3] it was 16 µg/mL (≈ 43.4 µM); in the series with Staphylococcus aureus [4], 16 µg/mL (≈ 43.4 µM).

For the compound `CCOC(=O)NC[C@H]1CN(c2ccc(-c3nnc4ncccn34)cc2)C(=O)O1`, the MIC was above 16 µg/mL in [1]; above 16 µg/mL with Escherichia coli; above 16 µg/mL in the series with Enterococcus faecalis [2]; 16 µg/mL (≈ 41.8 µM) in the series on Staphylococcus aureus [3]; 16 µg/mL (≈ 41.8 µM) in the series with Staphylococcus aureus [4].

With `O=C(NC[C@H]1CN(c2ccc(-c3nnc4ncccn34)cc2)C(=O)O1)Oc1ccccc1`, the MIC (in [1]; in the series with Escherichia coli; against Enterococcus faecalis [2]; with Staphylococcus aureus [3]; in the series on Staphylococcus aureus [4]) was above 16 µg/mL in each case.

`CC(C)NC(=O)NC[C@H]1CN(c2ccc(-c3nnc4ncccn34)cc2)C(=O)O1`: the minimum inhibitory concentration (MIC) (in [1]; in the series on Escherichia coli; against Enterococcus faecalis [2]; in the series with Staphylococcus aureus [3]; with Staphylococcus aureus [4]) was above 16 µg/mL in each case.

`CC(C)(C)NC(=O)NC[C@H]1CN(c2ccc(-c3nnc4ncccn34)cc2)C(=O)O1`: the minimum inhibitory concentration (MIC) (in series [1]; in the series on Escherichia coli; in the series with Enterococcus faecalis [2]; against Staphylococcus aureus [3]; with Staphylococcus aureus [4]) was above 16 µg/mL throughout.

On to `CCCCNC(=O)NC[C@H]1CN(c2ccc(-c3nnc4ncccn34)cc2)C(=O)O1`, for which the MIC (in [1]; with Escherichia coli; in the series with Enterococcus faecalis [2]; in the series with Staphylococcus aureus [3]; in the series with Staphylococcus aureus [4]) was above 16 µg/mL throughout.

Consider `CC(C)NC(=S)NC[C@H]1CN(c2ccc(-c3nnc4ncccn34)cc2)C(=O)O1`, for which the MIC in series [1] was 16 µg/mL (≈ 38.9 µM); against Escherichia coli it was above 16 µg/mL; against Enterococcus faecalis [2], above 16 µg/mL; against Staphylococcus aureus [3] it was 16 µg/mL (≈ 38.9 µM); in the series with Staphylococcus aureus [4], 16 µg/mL (≈ 38.9 µM).

In the case of `CCCCNC(=S)NC[C@H]1CN(c2ccc(-c3nnc4ncccn34)cc2)C(=O)O1`, the MIC in series [1] was 8 µg/mL (≈ 18.8 µM); against Escherichia coli, above 16 µg/mL; against Enterococcus faecalis [2], 16 µg/mL (≈ 37.6 µM); against Staphylococcus aureus [3], 8 µg/mL (≈ 18.8 µM); in the series on Staphylococcus aureus [4], 16 µg/mL (≈ 37.6 µM).

Regarding `COCCNC(=S)NC[C@H]1CN(c2ccc(-c3nnc4ncccn34)cc2)C(=O)O1`, the MIC in series [1] was 8 µg/mL (≈ 18.7 µM); against Escherichia coli it was above 16 µg/mL; in the series with Enterococcus faecalis [2], above 16 µg/mL; against Staphylococcus aureus [3], 16 µg/mL (≈ 37.4 µM); against Staphylococcus aureus [4], above 16 µg/mL.

Regarding `CC(=O)NC[C@H]1CN(c2ccc(N3CCOCC3)c(F)c2)C(=O)O1` [LINEZOLID], the minimal inhibitory concentration (MIC) in series [1] is 1 µg/mL (≈ 2.96 µM); against Escherichia coli, above 16 µg/mL.
